In test [1] the test system is Rattus norvegicus. The experiment in a line: In vivo reversal of sciatic nerve fructose accumulation in streptozotocin rat by chronic assay at 1 mg/kg (qd x 5). Format: functional. In short, it runs like this: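 Reversal design in STZ rats: once-daily dosing began 5 days after STZ. Sciatic nerve fructose was measured and activity expressed as % normalization at 1 mg/kg.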

In test [2] the target is T1, Sorbitol dehydrogenase (Homo sapiens, UniProt Q00796).
T1 sequence (Q00796 whole entry): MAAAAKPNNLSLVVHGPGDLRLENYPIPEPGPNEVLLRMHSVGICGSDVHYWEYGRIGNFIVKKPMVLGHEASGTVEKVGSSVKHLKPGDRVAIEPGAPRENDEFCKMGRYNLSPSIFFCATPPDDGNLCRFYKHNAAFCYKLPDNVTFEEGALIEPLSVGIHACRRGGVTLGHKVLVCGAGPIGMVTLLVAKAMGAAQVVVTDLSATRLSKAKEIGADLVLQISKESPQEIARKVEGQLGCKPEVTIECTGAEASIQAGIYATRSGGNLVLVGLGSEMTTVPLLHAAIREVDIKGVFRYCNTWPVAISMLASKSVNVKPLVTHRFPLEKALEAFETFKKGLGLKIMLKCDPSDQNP
The experiment in a line: In vitro inhibition against human recombinant sorbitol dehydrogenase.

Test [3] relates to Rattus norvegicus. The experiment in a line: In vivo prevention of sciatic nerve fructose accumulation in streptozotocin diabetic rat by acute assay (tid x 4). Format: functional. The method, boiled down: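 Streptozotocin-diabetic rats dosed three times daily, starting 4 h after STZ, to prevent sciatic nerve fructose accumulation. Activity is reported as ED90 in mg/kg/d.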

Test [4] addresses T2, Sorbitol dehydrogenase (Rattus norvegicus, UniProt P27867).
T2 sequence (P27867 whole entry): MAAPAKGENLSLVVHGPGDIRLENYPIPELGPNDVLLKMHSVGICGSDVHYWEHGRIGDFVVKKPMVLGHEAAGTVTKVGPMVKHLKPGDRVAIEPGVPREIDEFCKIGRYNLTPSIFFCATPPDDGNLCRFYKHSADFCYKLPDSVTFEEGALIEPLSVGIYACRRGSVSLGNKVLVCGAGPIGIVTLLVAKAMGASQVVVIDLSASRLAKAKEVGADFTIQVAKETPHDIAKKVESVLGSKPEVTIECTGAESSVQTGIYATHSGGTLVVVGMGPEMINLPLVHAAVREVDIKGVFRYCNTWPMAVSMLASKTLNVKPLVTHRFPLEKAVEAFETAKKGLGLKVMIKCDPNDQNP
The experiment in a line: Inhibition of recombinant rat sorbitol dehydrogenase.

Test [5] concerns the target T1, Sorbitol dehydrogenase. The experiment in a line: In vitro inhibition against human recombinant Sorbitol dehydrogenase.
Test [6] has as its target T2, Sorbitol dehydrogenase. The experiment in a line: Inhibition of recombinant rat Sorbitol dehydrogenase.

pIC50: −log10 of the molar value.

The pIC50 is the IC50 on a negative log10 scale, so that one unit is a factor of ten.

Turning to `CC(=O)c1nccc(N2C[C@@H](C)N(c3ccnc(C(C)=O)n3)[C@@H](C)C2)n1`, the Reversal in the test on Rattus norvegicus [1] is recorded as 92%. Besides, the figures for the negative logarithm of the IC50 (pIC50) on Sorbitol dehydrogenase [2] and on Sorbitol dehydrogenase [4] were 6.67 and 6.64, respectively. The molecule further had an ED90 in the test with Rattus norvegicus [3] of 0.9 mg/kg/day.

In the case of `C[C@H](O)c1nccc(N2C[C@@H](C)N(c3ccnc([C@H](C)O)n3)[C@@H](C)C2)n1`, the pIC50 on Sorbitol dehydrogenase [5] was 6.08; on Sorbitol dehydrogenase [6] it was 6.19. Moreover, the Reversal in the test with Rattus norvegicus [1] is listed as 84%. This molecule yielded an ED90 with Rattus norvegicus [3] of 0.7 mg/kg/day.

Take `CC(=O)c1nccc(N2C[C@@H](C)N(c3ccnc([C@@H](C)O)n3)[C@@H](C)C2)n1`: in the test with Rattus norvegicus [1], the Reversal is given as 94%. The pIC50 on Sorbitol dehydrogenase [2] is 7.72; at Sorbitol dehydrogenase [4], 7.74. In addition, in the test with Rattus norvegicus [3], the ED90 worked out at 0.2 mg/kg/day.

On to `C[C@H](O)c1nccc(N2C[C@@H](C)N(c3ccnc([C@@H](C)O)n3)[C@@H](C)C2)n1`, for which, in the test on Rattus norvegicus [1], the Reversal was 81%. Also, the negative logarithm of the IC50 (pIC50) on Sorbitol dehydrogenase [2] was 7.48; on Sorbitol dehydrogenase [4], 7.54. The ED90 in the test with Rattus norvegicus [3] is 0.4 mg/kg/day.

`CC(=O)c1nccc(N2[C@H](C)CN(c3ccnc([C@@H](C)O)n3)C[C@@H]2C)n1`: the Reversal in the test on Rattus norvegicus [1] turned out to be 77%. In addition, the negative-log IC50 (pIC50) is 8.22 on Sorbitol dehydrogenase [2] and 8.30 on Sorbitol dehydrogenase [4]. The ED90 in the test with Rattus norvegicus [3] is 0.5 mg/kg/day.

In the case of `C[C@H](O)c1nccc(N2[C@H](C)CN(c3ccnc([C@@H](C)O)n3)C[C@@H]2C)n1`, the pIC50 is 7.72 at Sorbitol dehydrogenase [5] and 7.57 at Sorbitol dehydrogenase [6]. Also, the Reversal in the test with Rattus norvegicus [1] amounted to 81%. In addition, the ED90 in the test on Rattus norvegicus [3] is 0.8 mg/kg/day.

Consider `CC(O)c1nccc(N2C[C@@H](C)N(c3ccnc(C(C)O)n3)[C@@H](C)C2)n1` (some centres not stated), for which the pIC50 on Sorbitol dehydrogenase [5] was 7.55; at Sorbitol dehydrogenase [6], 8.10. The Reversal in the test on Rattus norvegicus [1] was 92%. In the test on Rattus norvegicus [3], this molecule returned an ED90 of 0.6 mg/kg/day.

For `C[C@@H]1CN(c2ccnc([C@@H](C)O)n2)C[C@H](C)N1c1ccnc([C@@H](C)O)n1`, the Reversal in the test on Rattus norvegicus [1] is given as 90%. Moreover, the pIC50 at Sorbitol dehydrogenase [2] was 8.00; on Sorbitol dehydrogenase [4], 7.77. In the test with Rattus norvegicus [3], this molecule showed an ED90 of 0.2 mg/kg/day.

The values above are taken from ChEMBL document CHEMBL1135127, “SAR and species/stereo-selective metabolism of the sorbitol dehydrogenase inhibitor, CP-470,711” (Bioorg Med Chem Lett, 2002).
